Two compounds from ChEMBL document CHEMBL2203056, “Antimutagenic thio compounds from Sisymbrium officinale” (J Nat Prod, 2012) can be followed below.

SMILES strings stand for the structures.

Data set [1] can be described thus: Cytotoxicity against Escherichia coli WP2 (trpE65 deltauvrApKM101) assessed as cell viability up to 10 to 300 ug/mL after 72 hrs in presence of 25 ug/plate 2-aminofluorene and metabolic activation system S9. Format: ADME, organism-based. The note with it: read-out: Activity.
Data set [2] is described as follows: Cytotoxicity against Escherichia coli WP2 (trpE65 deltauvrA) assessed as cell viability up to 10 to 300 ug/mL after 72 hrs in presence of 25 ug/plate 2-aminofluorene and metabolic activation system S9. Format: ADME, organism-based. The note with it: read-out: Activity.
A short description of data set [3]: Cytotoxicity against Escherichia coli WP2 (trpE65) assessed as cell viability up to 10 to 300 ug/mL after 72 hrs in presence of 25 ug/plate 2-aminofluorene and metabolic activation system S9. Format: ADME, organism-based. The note with it: read-out: Activity. A digest of the protocol:
(§1)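 Viability check on the antimutagenicity mixtures. Culture, mutagen (MMS 1700 μg/plate; 2AA or 2AF 25 μg/plate with S9 mix), test substance and S9 mix or 0.1 M phosphate buffer were shaken 30 min at 37 °C. Mixtures were diluted to 2 × 10^3 cells/mL, plated in top agar on nutrient agar and incubated 72 h at 37 °C. Colonies counted and compared with the solvent-only negative control.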

The nature of data set [4]: Cytotoxicity against Escherichia coli WP2 (trpE65 deltauvrApKM101) assessed as cell viability up to 10 to 300 ug/mL after 72 hrs in presence of 25 ug/plate 2-aminoanthracene and metabolic activation system S9. It counts as ADME, organism-based. The note with it: read-out: Activity. A digest of the protocol: as §1
Data set [5] can be described thus: Cytotoxicity against Escherichia coli WP2 (trpE65 deltauvrA) assessed as cell viability up to 10 to 300 ug/mL after 72 hrs in presence of 25 ug/plate 2-aminoanthracene and metabolic activation system S9. Format: ADME, organism-based. The note with it: read-out: Activity. A digest of the protocol: as §1
Data set [6] in a line: Cytotoxicity against Escherichia coli WP2 (trpE65) assessed as cell viability up to 10 to 300 ug/mL after 72 hrs in presence of 25 ug/plate 2-aminoanthracene and metabolic activation system S9. The note with it: read-out: Activity. It counts as ADME, organism-based.
In data set [7] the test system is Escherichia coli. The experiment in a line: Antimutagenic activity in Escherichia coli WP2 (trpE65) assessed as maximal inhibition of 2-aminofluorene-induced mutagenic effect at 10 to 300 ug/plate after 72 hrs in presence of metabolic activation system S9 by Ames test. It counts as functional. An outline of the steps:
(§2)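 Preincubation Ames test with E. coli WP2 strains, from 16 h overnight cultures at 37 °C (about 2 × 10^9 bacteria/mL). Culture, mutagen, test substance (DMSO, 2% v/v vehicle) and either S9 mix (phenobarbital/β-naphthoflavone-induced rat liver) or 0.1 M phosphate buffer were shaken 30 min at 37 °C. Mutagens were MMS 1700 μg/plate without S9, and 2AA or 2AF 25 μg/plate with S9. Then top agar with 0.5 mM tryptophan on minimal agar, 72 h at 37 °C; tryptophan-independent revertants scored. Inhibition = 100 − (T/M × 100). Triplicates, at least two experiments.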
Background: In the Ames test, an excess of revertant colonies over the control signals mutagenicity.

Data set [8] has as its system Escherichia coli. Briefly: Antimutagenic activity in Escherichia coli WP2 (trpE65 deltauvrApKM101) assessed as maximal inhibition of 2-aminoanthracene-induced mutagenic effect at 10 to 300 ug/plate after 72 hrs in presence of metabolic activation system S9 by Ames test. Format: functional. An outline of the steps:
as §2

For data set [9], the system named is Escherichia coli. The experiment in a line: Antimutagenic activity in Escherichia coli WP2 (trpE65 deltauvrA) assessed as maximal inhibition of 2-aminoanthracene-induced mutagenic effect at 10 to 300 ug/plate after 72 hrs in presence of metabolic activation system S9 by Ames test. Format: functional. An outline of the steps: as §2
Data set [10] is described as follows: Cytotoxicity against Escherichia coli WP2 (trpE65 deltauvrApKM101) assessed as cell viability up to 10 to 300 ug/mL after 72 hrs in presence of 1700 ug/plate methyl methane sulfonate. Format: organism-based. The note with it: Escherichia coli WP2 (trpE65 deltauvrApKM101) cells, read-out: Activity. A digest of the protocol:
as §1

Data set [11] is described as follows: Cytotoxicity against Escherichia coli WP2 (trpE65 deltauvrA) assessed as cell viability up to 10 to 300 ug/mL after 72 hrs in presence of 1700 ug/plate methyl methane sulfonate. Format: organism-based. The note with it: Escherichia coli WP2 (trpE65 deltauvrA) cells, read-out: Activity. An outline of the steps:
as §1

Data set [12] is described as follows: Cytotoxicity against Escherichia coli WP2 (trpE65) assessed as cell viability up to 10 to 300 ug/mL after 72 hrs in presence of 1700 ug/plate methyl methane sulfonate. The note with it: Escherichia coli WP2 (trpE65) cells, read-out: Activity. It counts as organism-based. A digest of the protocol:
as §1

Data set [13] relates to Escherichia coli. The experiment in a line: Antimutagenic activity in Escherichia coli WP2 (trpE65 deltauvrApKM101) assessed as maximal inhibition of methyl methane sulfonate-induced mutagenic effect at 10 to 300 ug/plate after 72 hrs in absence of metabolic activation system S9 by Ames test. It counts as functional. A digest of the protocol: as §2
Data set [14] concerns Escherichia coli. The experiment in a line: Antimutagenic activity in Escherichia coli WP2 (trpE65 deltauvrA) assessed as maximal inhibition of methyl methane sulfonate-induced mutagenic effect at 10 to 300 ug/plate after 72 hrs in absence of metabolic activation system S9 by Ames test. It counts as functional. An outline of the steps:
as §2

In data set [15] the test system is Escherichia coli. The experiment in a line: Antimutagenic activity in Escherichia coli WP2 (trpE65) assessed as maximal inhibition of methyl methane sulfonate-induced mutagenic effect at 10 to 300 ug/plate after 72 hrs in absence of metabolic activation system S9 by Ames test. It counts as functional. An outline of the steps: as §2
Data set [16] in a line: Solubility of the compound up to 110 ug/mL. Format: physicochemical. An outline of the steps: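 Compounds dissolved in DMSO by sonication, stock up to 12 mg/mL. Insolubility in the final assay mixture judged as a precipitate visible to the unaided eye.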

In the case of `CC(C)/C(=N/OS(=O)(=O)O)S[C@@H]1O[C@H](CO)[C@@H](O)[C@H](O)[C@H]1O` [GLUCOPUTRANJIVIN], the viability at 72 h in [1] came out at 93%; in data set [2], 77%; in data set [3] it was 77%; in data set [4], 93%; in [5], 77%; in data set [6] it was 77%. Moreover, the values for the viability at 72 h in data set [10], in [11] and in [12] were 80%, 82% and 80%, respectively. Further, the “inhibition (INH)” value with Escherichia coli [7] was determined as 61.6%; in the data set with Escherichia coli [8], 21.5%; with Escherichia coli [9], 80.1%; with Escherichia coli [13] it was 38.5%; in the data set with Escherichia coli [14], 44.6%; in the data set with Escherichia coli [15], 32.8%. For the same compound, the solubility entry in data set [16] is given as “soluble”.
Take `CC(C)N=C=S` [ISOPROPYL ISOTHIOCYANATE]: the viability at 72 h in [1] stood at 93%; in data set [2], 77%; in data set [3] it was 77%; in [4], 93%; in [5], 77%; in [6], 77%. Besides, the viability at 72 h in data set [10] came out at 80%; in data set [11], 82%; in data set [12], 80%. Moreover, the “inhibition (INH)” value with Escherichia coli [7] is on record as 57.9%; in the data set on Escherichia coli [8], 18.6%; with Escherichia coli [9] it was 81.9%; in the data set with Escherichia coli [13], 32.9%; with Escherichia coli [14], 45.7%; in the data set on Escherichia coli [15] it was 9.7%. In addition, the solubility result in data set [16] is reported as “soluble”.
